According to ChEMBL document CHEMBL4834426, “Antimalarial Benzimidazole Derivatives Incorporating Phenolic Mannich Base Side Chains Inhibit Microtubule and Hemozoin Formation: Structure-Activity Relationship and In Vivo Oral Efficacy Studies” (J Med Chem, 2021):
Converted amounts (≈) assume the structure as drawn.

Experiments:
[1] = Selectivity index, ratio of IC50 for Cytotoxicity against CHO cells assessed as inhibition of cell viability by MTT assay to IC50 for antimalarial activity against asexual blood stage Plasmodium falciparum NF54 assessed as reduction in parasitemia incubated up to 72 hrs by [3H]hypoxanthine incorporation assay; format: toxicity, cell-based; details: hamster, read-out: Selectivity Index
Outline: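 Selectivity index is IC₅₀(CHO)/IC₅₀(NF54). […] IC₅₀ came from nonlinear dose-response fitting. Parasite IC₅₀ came from the [³H]-hypoxanthine assay.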

[2] = tested on: Plasmodium falciparum; test: Antimalarial activity against asexual blood stage drug-sensitive Plasmodium falciparum NF54 infected in erythrocytes assessed as reduction in parasitemia incubated up to 72 hrs by [3H]hypoxanthine incorporation assay; format: functional, organism-based
Outline: (§1)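 [³H]-Hypoxanthine incorporation assay (modified) on asexual blood-stage P. falciparum in vitro. IC₅₀ values are means of ≥2 independent experiments.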

[3] = tested on: Plasmodium falciparum; test: Antimalarial activity against asexual blood stage multi drug-resistant Plasmodium falciparum K1 infected in erythrocytes assessed as reduction in parasitemia incubated up to 72 hrs by [3H]hypoxanthine incorporation assay; format: functional, organism-based; outline: as §1
[4] = tested on: Plasmodium falciparum; test: Antiplasmodial activity against […] Plasmodium falciparum NF54 late gametocytes transfected with GFP-Luc […] at 5 uM incubated for 48 hrs by microscopy based luciferase reporter gene assay relative to control; format: functional
Outline: (§2)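 NF54-Pfs16-GFP-Luc gametocytes, assays set up day 5 (early, stage II/III) or day 10 (late, stage IV/V). Culture at 2−3% gametocytemia, 1.5% hematocrit, 48 h drug exposure at 37 °C under 90% N₂/5% O₂/5% CO₂. Lysates mixed with luciferin; bioluminescence read with 10 s integration. Dual-point: one biological repeat in technical triplicate. Methylene blue (5 μM) reference.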

[5] = tested on: CHO; test: Cytotoxicity against CHO cells assessed as inhibition of cell viability by MTT assay; format: cell-based; details: Cricetulus griseus
[6] = tested on: Plasmodium falciparum; test: Antiplasmodial activity against […] Plasmodium falciparum NF54 late gametocytes transfected with GFP-Luc […] at 1 uM incubated for 48 hrs by microscopy based luciferase reporter gene assay relative to control; format: functional; outline: as §2
[7] = tested on: Plasmodium falciparum; test: Antiplasmodial activity against […] Plasmodium falciparum NF54 early gametocytes transfected with GFP-Luc […] at 5 uM incubated for 48 hrs by microscopy based luciferase reporter gene assay relative to control; format: functional; outline: as §2
[8] = tested on: Plasmodium falciparum; test: Antiplasmodial activity against […] Plasmodium falciparum NF54 early gametocytes transfected with GFP-Luc […] at 1 uM incubated for 48 hrs by microscopy based luciferase reporter gene assay relative to control; format: functional; outline: as §2
[9] = Resistance index, ratio of IC50 for antimalarial activity against asexual blood stage multi drug-resistant Plasmodium falciparum K1 to IC50 for antimalarial activity against asexual blood stage drug-sensitive Plasmodium falciparum NF54; format: functional
Outline: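 Resistance index is IC₅₀(K1)/IC₅₀(NF54). Both IC₅₀s came from the [³H]-hypoxanthine incorporation assay, as means of ≥2 independent experiments.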

[10] = tested on: Plasmodium falciparum; test: Antiplasmodial activity against […] Plasmodium falciparum NF54 early gametocytes transfected with GFP-Luc […] incubated for 48 hrs by microscopy based luciferase reporter gene assay relative to control; format: functional, organism-based; details: NF54, 48 h
Outline: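 Transgenic NF54-Pfs16-GFP-Luc gametocytes, read by luciferase reporter. Early assays were set up on day 5 (50% stage II/50% stage III) and late assays on day 10 (40% stage IV/60% stage V). Luciferin was added to lysates at room temperature and bioluminescence read. Methylene blue (5 μM) was the reference. Single-point screens at 1 and 5 μM used n=1 in technical triplicate. IC₅₀ came from a normalized nonlinear fit, n≥3 in triplicate.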

[11] = Kinetic solubility of the compound in pH 6.5 incubated for 24 hrs by HPLC-DAD analysis; format: physicochemical; details: buffer, read-out: Kinetic_solubility
Outline: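 Miniaturized shake-flask method. 10 mM DMSO stock dried down, phosphate buffer pH 6.5 added, shaken 24 h at 25 °C. Centrifuged 3500g for 15 min; supernatant analyzed by HPLC-DAD against 10−220 μM DMSO calibration curve. Reserpine, hydrocortisone and MMV390048 as controls.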

[12] = Metabolic stability in mouse liver microsomes assessed as compound remaining at 1 uM incubated for 30 mins by LC-MS/MS analysis; format: ADME, Microsome; details: read-out: Stabilty
Outline: (§3)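 Single-point design: 1 μM compound with 0.4 mg/mL liver microsomes in 0.1 M phosphate buffer pH 7.4 for 30 min. Quenched with ice-cold acetonitrile containing carbamazepine internal standard, centrifuged, analyzed by LC−MS/MS. Percent remaining from internal-standard-corrected peak areas at 30 min versus 0 min. Propranolol, midazolam and MMV390048 as controls.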

[13] = Metabolic stability in human liver microsomes assessed as compound remaining at 1 uM incubated for 30 mins by LC-MS/MS analysis; format: ADME, Microsome; details: read-out: Stabilty; outline: as §3
[14] = Metabolic stability in rat liver microsomes assessed as compound remaining at 1 uM incubated for 30 mins by LC-MS/MS analysis; format: ADME, Microsome; details: read-out: Stabilty; outline: as §3

| Compound | selectivity ratio at 72 h [1] | IC50 [2] | IC50 [3] | inhibition at 5 µM [4] | IC50 [5] | inhibition at 1 µM [6] | inhibition at 5 µM [7] | inhibition at 1 µM [8] | Ratio IC50 [9] | IC50 [10] | solubility kinetic at 24 h [11] | remaining at 0.5 h, 1 µM [12] | remaining at 0.5 h, 1 µM [13] | remaining at 0.5 h, 1 µM [14] |
| --- | --- | --- | --- | --- | --- | --- | --- | --- | --- | --- | --- | --- | --- | --- |
| CCN(CC)Cc1cccc(Nc2nc3ccccc3n2Cc2ccc(C(F)(F)F)cc2)c1O | > 113 | 440 nM | 130 nM | 56% | > 50000 nM | 35% | 93% | 71% | 0.3 | 1450 nM |  |  |  |  |
| Cc1cc(CNC(C)(C)C)c(O)c(Nc2nc3cc(F)c(F)cc3n2Cc2ccc(C(F)(F)F)cc2)c1 | 40.2 | 250 nM | 150 nM | 73% | 10000 nM | 0% | 96% | 60% | 0.6 | 520 nM | < 5 µM | > 99% | 90% | 89% |
| CCN(CC)Cc1c(Cl)ccc(Nc2nc3ccccc3n2Cc2ccc(C(F)(F)F)cc2)c1O | > 27 | 1840 nM | 380 nM | 1% | > 50000 nM | 5% | 59% | 7% | 0.21 | 3060 nM |  |  |  |  |
| CCN(CC)Cc1cc(C)cc(Nc2nc3ccccc3n2Cc2ccc(C(F)(F)F)cc2)c1O | 154 | 190 nM | 60 nM | 62% | 29300 nM | 41% | 97% | 91% | 0.32 | 110 nM | < 5 µM | < 7% | 36% | < 7% |
| CCN(CC)Cc1cccc(Nc2nc3ccccc3n2Cc2ccc(F)cc2)c1O | > 136 | 360 nM | 180 nM | 58% | > 50000 nM | 36% | 91% | 65% | 0.5 | 2230 nM |  |  |  |  |
| CC(C)(C)NCc1cc(Cl)cc(Nc2nc3ccccc3n2Cc2ccc(C(F)(F)F)cc2)c1O | 130 | 280 nM | 60 nM | 0% | 36300 nM | 0% | 92% | 44% | 0.21 | 590 nM | < 5 µM | 36% | 81% | 9% |
| CCNCc1cc(C)cc(Nc2nc3ccccc3n2Cc2ccc(C(F)(F)F)cc2)c1O | 24.1 | 780 nM | 300 nM | 14% | 18800 nM | 0% | 95% | 30% | 0.39 | 990 nM | 35 µM (≈ 15.9 µg/mL) | 52% | 98% | 51% |
| CCN(CC)Cc1cc(C)cc(Nc2nc3ccccc3n2Cc2ccc(C#N)cc2)c1O | 21.8 | 650 nM | 460 nM | 52% | 14200 nM | 15% | 98% | 39% | 0.71 |  |  |  |  |  |
| CCN(CC)Cc1ccc(Nc2nc3ccccc3n2Cc2ccc(C(F)(F)F)cc2)cc1O | 88.3 | 470 nM | 870 nM | 24% | 41500 nM | 2% | 41% | 36% | 1.85 |  |  |  |  |  |
| Cc1cc(CNC(C)(C)C)c(O)c(Nc2nc3ccccc3[nH]2)c1 | 166 | 200 nM | 790 nM | 39% | 33300 nM | 22% | 47% | 0% | 3.95 |  |  |  |  |  |
| Cc1cc(CNC(C)(C)C)c(O)c(Nc2nc3cc(F)c(F)cc3[nH]2)c1 | 64 | 260 nM | 830 nM | 0% | 16600 nM | 0% | 31% | 0% | 3.19 |  |  |  |  |  |
| CCN(CC)Cc1ccc(C)c(Nc2nc3ccccc3n2Cc2ccc(F)cc2)c1O | > 22 | 2270 nM | 1320 nM | 39% | > 50000 nM | 0% | 24% | 14% | 0.58 |  |  |  |  |  |
| CCN(CC)Cc1cc(C)cc(Nc2nc3ccccc3n2Cc2ccc(F)cc2)c1O | 34 | 550 nM | 210 nM | 58% | 18700 nM | 41% | 97% | 81% | 0.38 | 880 nM |  |  |  |  |
